5 molecules from ChEMBL document CHEMBL5705888, “Substrate specificity and inhibitors of LRRK2, a protein kinase mutated in Parkinson's disease” (Biochem J, 2009) can be followed below.

Assay [1] deals with T1, Rho-associated protein kinase 2 (Homo sapiens, UniProt O75116). Kind of assay: Inhibition of ROCK2 in human Flp-In-T-REx-293 cells harboring GFP-tagged constitutively active G14V-Rho mutant assessed as inhibition of MYPT phosphorylation at Thr850 at 10 uM incubated for 1 hr by immunoblot analysis. In kind it is cell-based. In short, it runs like this:
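Flp-In T-REx cells carrying GFP-tagged G14V-Rho were induced with 1 μg/ml doxycycline in the medium. Seven hours after induction, cells were treated with 10 μM inhibitor for 1 h. They were then lysed directly in SDS lysis buffer and run on 4–12% gels. Blots were probed with anti-MYPT pThr850 (1 μg/ml in 5% BSA/TBST), followed by HRP secondary and ECL detection.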

Assay [2] has as its target Leucine-rich repeat serine/threonine-protein kinase 2 (Homo sapiens, UniProt Q5S007). Briefly: Inhibition of LRRK2 in human Flp-In-T-REx-293 cells harboring GFP-tagged constitutively active G14V-Rho mutant assessed as inhibition of ERM phosphorylation at 10 uM incubated for 1 hr in presence of LRRKtide by immunoblot analysis. Format: cell-based. The procedure, abridged: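 Flp-in T-REx cells carrying GFP-tagged G14V-Rho were left uninduced or induced with 1 μg/ml doxycycline. At 7 h, compound at 10 μM was added for 1 h. Cells were lysed in SDS lysis buffer, run on 4–12% gels and immunoblotted with pan-phospho-ERM antibody (1 μg/ml in milk/TBST containing 10 μg/ml LRRKtide).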

Assay [3] concerns the target RAC-alpha serine/threonine-protein kinase (Homo sapiens) (UniProt P31749). Kind of assay: Inhibition of PKBalpha (unknown origin) at 1 uM incubated for 30 mins in presence of [gamma-33P]ATP by multidrop micro reagent based assay relative to control; values are per cent of control.
Assay [4] addresses Serine/threonine-protein kinase PAK 6 (Homo sapiens) (UniProt Q9NQU5). Briefly: Inhibition of PAK6 (unknown origin) at 1 uM incubated for 30 mins in presence of [gamma-33P]ATP by multidrop micro reagent based assay relative to control.
Assay [5] concerns the target Tyrosine-protein kinase CSK (Homo sapiens) (UniProt P41240). Kind of assay: Inhibition of CSK (unknown origin) at 1 uM incubated for 30 mins in presence of [gamma-33P]ATP by multidrop micro reagent based assay relative to control.
Assay [6] addresses Mitogen-activated protein kinase 11 (Homo sapiens) (UniProt Q15759). Briefly: Inhibition of p38beta MAPK (unknown origin) at 1 uM incubated for 30 mins in presence of [gamma-33P]ATP by multidrop micro reagent based assay relative to control; values are per cent of control.
Assay [7] has as its target T1, Rho-associated protein kinase 2. Briefly: Inhibition of ROCK2 (unknown origin) at 1 uM incubated for 30 mins in presence of [gamma-33P]ATP by multidrop micro reagent based assay relative to control; values are per cent of control.
Assay [8] concerns the target Serine/threonine-protein kinase PLK1 (Homo sapiens) (UniProt P53350). Briefly: Inhibition of PLK1 (unknown origin) at 1 uM incubated for 30 mins in presence of [gamma-33P]ATP by multidrop micro reagent based assay relative to control; values are per cent of control.
Assay [9] deals with Leucine-rich repeat serine/threonine-protein kinase 2 (Homo sapiens), Q5S007 [G2019S]. Kind of assay: Inhibition of LRRK2 G2019S mutant (unknown origin) at 1 uM incubated for 30 mins in presence of [gamma-33P]ATP by multidrop micro reagent based assay relative to control; values are per cent of control.
For assay [10], the target named is Ribosomal protein S6 kinase alpha-1 (Homo sapiens) (UniProt Q15418). Briefly: Inhibition of RSK1 (unknown origin) at 1 uM incubated for 30 mins in presence of [gamma-33P]ATP by multidrop micro reagent based assay relative to control; values are per cent of control.
Assay [11] has as its target T2, Mitogen-activated protein kinase kinase kinase kinase 2 (Homo sapiens) (UniProt Q12851).
T2 sequence (whole entry): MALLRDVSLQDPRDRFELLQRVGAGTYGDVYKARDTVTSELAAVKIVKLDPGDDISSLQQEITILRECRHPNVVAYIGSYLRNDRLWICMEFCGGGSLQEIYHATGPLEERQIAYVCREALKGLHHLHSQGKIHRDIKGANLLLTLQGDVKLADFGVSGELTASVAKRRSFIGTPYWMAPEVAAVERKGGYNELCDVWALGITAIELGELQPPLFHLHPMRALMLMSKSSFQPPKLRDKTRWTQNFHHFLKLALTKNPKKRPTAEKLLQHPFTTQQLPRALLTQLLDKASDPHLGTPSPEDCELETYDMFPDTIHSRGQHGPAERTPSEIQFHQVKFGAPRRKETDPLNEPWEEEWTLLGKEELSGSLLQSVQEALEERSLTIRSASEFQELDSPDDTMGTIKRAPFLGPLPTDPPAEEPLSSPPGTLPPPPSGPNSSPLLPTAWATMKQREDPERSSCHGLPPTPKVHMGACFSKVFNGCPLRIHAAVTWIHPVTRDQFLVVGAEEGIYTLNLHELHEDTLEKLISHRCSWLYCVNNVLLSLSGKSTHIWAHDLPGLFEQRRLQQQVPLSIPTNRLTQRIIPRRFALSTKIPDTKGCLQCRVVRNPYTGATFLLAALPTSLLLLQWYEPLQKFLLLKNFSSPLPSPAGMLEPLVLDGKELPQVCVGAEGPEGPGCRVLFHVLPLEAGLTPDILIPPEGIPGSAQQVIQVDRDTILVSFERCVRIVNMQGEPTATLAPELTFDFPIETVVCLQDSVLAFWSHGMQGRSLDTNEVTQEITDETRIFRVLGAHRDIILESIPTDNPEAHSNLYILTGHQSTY
Kind of assay: Inhibition of GCK (unknown origin) at 1 uM incubated for 30 mins in presence of [gamma-33P]ATP by multidrop micro reagent based assay relative to control.

For assay [12], the target named is Ephrin type-A receptor 2 (Homo sapiens) (UniProt P29317). Kind of assay: Inhibition of EPH A2 (unknown origin) at 1 uM incubated for 30 mins in presence of [gamma-33P]ATP by multidrop micro reagent based assay relative to control; values are per cent of control.
Assay [13] has as its target Tyrosine-protein kinase BTK (Homo sapiens) (UniProt Q06187). Briefly: Inhibition of BTK (unknown origin) at 1 uM incubated for 30 mins in presence of [gamma-33P]ATP by multidrop micro reagent based assay relative to control.
Assay [14] addresses Ribosomal protein S6 kinase alpha-3 (Homo sapiens) (UniProt P51812). Briefly: Inhibition of RSK2 (unknown origin) at 1 uM incubated for 30 mins in presence of [gamma-33P]ATP by multidrop micro reagent based assay relative to control; values are per cent of control.
The target in assay [15] is Protein kinase C alpha type (Homo sapiens) (UniProt P17252). Briefly: Inhibition of PKCalpha (unknown origin) at 1 uM incubated for 30 mins in presence of [gamma-33P]ATP by multidrop micro reagent based assay relative to control; values are per cent of control.

Activity calls are given as the source filed them. No cut-off for these calls is given here.

Sequence of Mitogen-activated protein kinase 11 (Homo sapiens) (Q15759 whole entry): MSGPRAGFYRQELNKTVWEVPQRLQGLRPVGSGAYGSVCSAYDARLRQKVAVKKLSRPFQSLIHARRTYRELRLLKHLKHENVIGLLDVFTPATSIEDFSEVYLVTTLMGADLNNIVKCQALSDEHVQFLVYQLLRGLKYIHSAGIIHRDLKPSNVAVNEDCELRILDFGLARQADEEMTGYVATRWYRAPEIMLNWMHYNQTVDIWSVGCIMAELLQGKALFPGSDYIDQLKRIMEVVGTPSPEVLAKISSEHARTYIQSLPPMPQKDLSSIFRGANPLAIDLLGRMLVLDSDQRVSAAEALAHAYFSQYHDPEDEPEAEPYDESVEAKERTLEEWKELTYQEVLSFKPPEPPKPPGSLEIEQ
Sequence of Ephrin type-A receptor 2 (Homo sapiens) (P29317 whole entry): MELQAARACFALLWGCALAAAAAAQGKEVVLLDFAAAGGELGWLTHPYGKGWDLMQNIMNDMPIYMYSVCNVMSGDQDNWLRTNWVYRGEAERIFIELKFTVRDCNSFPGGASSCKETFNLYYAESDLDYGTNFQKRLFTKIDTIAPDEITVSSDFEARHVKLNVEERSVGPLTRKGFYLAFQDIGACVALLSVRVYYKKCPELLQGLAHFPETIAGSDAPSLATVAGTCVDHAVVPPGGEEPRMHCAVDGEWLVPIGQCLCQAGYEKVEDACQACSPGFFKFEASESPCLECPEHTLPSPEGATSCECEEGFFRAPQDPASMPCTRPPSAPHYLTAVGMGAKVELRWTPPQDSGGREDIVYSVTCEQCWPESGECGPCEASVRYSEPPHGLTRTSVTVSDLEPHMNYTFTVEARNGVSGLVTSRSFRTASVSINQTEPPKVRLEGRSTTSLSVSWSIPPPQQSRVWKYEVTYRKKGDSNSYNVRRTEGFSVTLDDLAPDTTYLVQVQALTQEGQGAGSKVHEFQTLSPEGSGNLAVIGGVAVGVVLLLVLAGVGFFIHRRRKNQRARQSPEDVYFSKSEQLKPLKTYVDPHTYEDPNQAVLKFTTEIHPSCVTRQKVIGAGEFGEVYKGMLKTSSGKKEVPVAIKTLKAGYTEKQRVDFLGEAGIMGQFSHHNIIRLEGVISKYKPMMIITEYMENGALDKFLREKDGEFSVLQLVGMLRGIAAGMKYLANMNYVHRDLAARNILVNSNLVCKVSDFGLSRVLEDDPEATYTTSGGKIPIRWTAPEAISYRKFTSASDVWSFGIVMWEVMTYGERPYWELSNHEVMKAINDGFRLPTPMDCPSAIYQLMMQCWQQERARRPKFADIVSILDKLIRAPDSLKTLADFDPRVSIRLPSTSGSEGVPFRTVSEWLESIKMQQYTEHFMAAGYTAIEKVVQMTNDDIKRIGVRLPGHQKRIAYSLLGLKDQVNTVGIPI
Sequence of Serine/threonine-protein kinase PAK 6 (Homo sapiens) (Q9NQU5 whole entry, looked up): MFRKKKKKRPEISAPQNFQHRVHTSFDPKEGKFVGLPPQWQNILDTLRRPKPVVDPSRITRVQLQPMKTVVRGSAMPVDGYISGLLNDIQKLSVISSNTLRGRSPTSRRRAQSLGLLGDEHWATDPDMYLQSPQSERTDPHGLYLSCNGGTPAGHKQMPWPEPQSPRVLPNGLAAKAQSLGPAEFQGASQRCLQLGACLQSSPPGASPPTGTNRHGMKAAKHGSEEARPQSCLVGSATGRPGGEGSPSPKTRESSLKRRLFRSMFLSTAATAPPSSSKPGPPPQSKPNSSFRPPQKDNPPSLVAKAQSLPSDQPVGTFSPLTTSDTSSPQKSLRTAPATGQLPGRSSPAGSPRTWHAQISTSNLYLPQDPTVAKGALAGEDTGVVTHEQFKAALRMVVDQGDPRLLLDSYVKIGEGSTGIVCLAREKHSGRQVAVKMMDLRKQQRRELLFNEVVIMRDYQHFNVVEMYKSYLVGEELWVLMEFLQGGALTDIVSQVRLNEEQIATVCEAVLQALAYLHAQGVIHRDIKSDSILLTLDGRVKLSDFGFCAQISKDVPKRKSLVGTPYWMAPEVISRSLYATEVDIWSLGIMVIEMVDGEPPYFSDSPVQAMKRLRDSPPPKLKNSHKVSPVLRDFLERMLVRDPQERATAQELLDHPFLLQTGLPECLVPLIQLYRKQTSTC
Sequence of Ribosomal protein S6 kinase alpha-3 (Homo sapiens) (P51812 whole entry): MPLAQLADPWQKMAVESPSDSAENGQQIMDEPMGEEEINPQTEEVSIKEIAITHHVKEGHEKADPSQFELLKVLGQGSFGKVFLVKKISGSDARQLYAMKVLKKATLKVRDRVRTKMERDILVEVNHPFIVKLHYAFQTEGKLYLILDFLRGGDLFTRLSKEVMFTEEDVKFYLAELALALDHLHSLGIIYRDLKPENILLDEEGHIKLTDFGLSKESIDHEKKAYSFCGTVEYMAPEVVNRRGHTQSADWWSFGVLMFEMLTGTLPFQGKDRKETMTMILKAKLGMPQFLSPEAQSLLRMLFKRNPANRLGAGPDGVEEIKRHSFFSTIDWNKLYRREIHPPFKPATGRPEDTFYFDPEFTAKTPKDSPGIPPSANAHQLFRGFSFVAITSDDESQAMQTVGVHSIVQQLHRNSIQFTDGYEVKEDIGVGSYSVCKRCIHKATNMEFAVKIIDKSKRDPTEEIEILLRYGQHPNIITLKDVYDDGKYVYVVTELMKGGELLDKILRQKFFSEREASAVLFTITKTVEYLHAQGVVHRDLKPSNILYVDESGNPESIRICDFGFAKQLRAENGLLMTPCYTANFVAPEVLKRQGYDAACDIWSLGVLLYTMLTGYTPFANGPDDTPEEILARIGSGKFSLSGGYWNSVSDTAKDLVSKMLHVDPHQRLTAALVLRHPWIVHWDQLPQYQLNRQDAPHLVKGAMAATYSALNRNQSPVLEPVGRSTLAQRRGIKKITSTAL
Sequence of Serine/threonine-protein kinase PLK1 (Homo sapiens) (P53350 whole entry): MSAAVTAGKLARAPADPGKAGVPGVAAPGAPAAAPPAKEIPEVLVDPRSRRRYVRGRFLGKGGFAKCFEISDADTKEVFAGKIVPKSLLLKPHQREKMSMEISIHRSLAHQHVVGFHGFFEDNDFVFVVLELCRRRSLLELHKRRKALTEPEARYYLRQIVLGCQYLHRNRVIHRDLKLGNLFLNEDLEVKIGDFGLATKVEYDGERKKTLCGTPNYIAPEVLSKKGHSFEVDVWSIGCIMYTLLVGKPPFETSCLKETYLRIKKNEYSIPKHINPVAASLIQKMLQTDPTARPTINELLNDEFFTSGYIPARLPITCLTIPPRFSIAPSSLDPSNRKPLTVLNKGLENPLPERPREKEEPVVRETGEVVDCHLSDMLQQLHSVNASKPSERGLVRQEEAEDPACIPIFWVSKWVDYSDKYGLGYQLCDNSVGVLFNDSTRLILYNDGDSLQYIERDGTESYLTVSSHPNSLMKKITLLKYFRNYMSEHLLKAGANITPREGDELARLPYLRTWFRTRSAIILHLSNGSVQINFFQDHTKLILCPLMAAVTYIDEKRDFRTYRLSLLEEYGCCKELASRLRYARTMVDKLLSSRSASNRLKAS
Sequence of Ribosomal protein S6 kinase alpha-1 (Homo sapiens) (Q15418 whole entry): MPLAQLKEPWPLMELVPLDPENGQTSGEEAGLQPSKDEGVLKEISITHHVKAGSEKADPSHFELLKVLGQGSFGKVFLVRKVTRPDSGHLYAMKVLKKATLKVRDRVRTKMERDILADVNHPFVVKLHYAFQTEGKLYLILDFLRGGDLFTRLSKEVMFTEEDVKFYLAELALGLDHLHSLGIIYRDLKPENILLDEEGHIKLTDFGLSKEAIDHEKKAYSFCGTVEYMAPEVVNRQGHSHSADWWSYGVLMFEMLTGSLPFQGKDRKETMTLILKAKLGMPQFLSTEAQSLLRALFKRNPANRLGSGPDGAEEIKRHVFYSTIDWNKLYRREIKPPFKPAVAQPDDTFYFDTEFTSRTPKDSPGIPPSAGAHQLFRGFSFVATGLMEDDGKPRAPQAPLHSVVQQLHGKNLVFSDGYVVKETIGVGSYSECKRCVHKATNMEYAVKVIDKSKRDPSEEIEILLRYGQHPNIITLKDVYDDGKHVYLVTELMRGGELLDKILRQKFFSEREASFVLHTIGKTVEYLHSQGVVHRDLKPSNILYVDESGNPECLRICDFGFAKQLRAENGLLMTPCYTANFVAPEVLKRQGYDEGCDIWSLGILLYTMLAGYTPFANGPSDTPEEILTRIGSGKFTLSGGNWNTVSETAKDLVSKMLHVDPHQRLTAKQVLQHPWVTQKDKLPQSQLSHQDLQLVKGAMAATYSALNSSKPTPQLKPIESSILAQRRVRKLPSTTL

As for `C[C@@H](N)[C@H]1CC[C@H](C(=O)Nc2ccncc2)CC1`, the inhibition result in [1] is “Active”. Besides, the inhibition result in assay [2] was “inactive”.
With `CCn1c(-c2nonc2N)nc2cnc(Oc3cccc(NC(=O)c4ccc(OCCN5CCOCC5)cc4)c3)cc21` [GSK-269962A], the residual activity in assay [3] was determined as 26%; in [4], 106%; in [6], 113%; in [7], 1%; in [8] it was 105%; in assay [9] it was 66%. In addition, the residual activity in assay [10] came out at 12%; in assay [11], 78%; in assay [12] it was 108%; in [14], 24%; in assay [15] it was 32%. For the same molecule, the inhibition in [5] worked out at 98%; in assay [13], 107%. For the same molecule, the inhibition entry in [2] was “inactive”.
In the case of `CC1=C(C(=O)Nc2cc3cn[nH]c3cc2F)C(c2ccc(C(F)(F)F)cc2)CC(=O)N1` (stereo unspecified), the residual activity in assay [3] was 72%; in [4], 109%; in [6], 97%; in assay [7], 3%; in assay [8], 102%; in assay [9], 97%. Further, the residual activity was 20% in [10]; 97% in assay [11]; 105% in [12]; 48% in assay [14]; 82% in assay [15]. Moreover, the inhibition in [5] was determined as 106%; in assay [13], 66%. The inhibition entry in [1] is “Active”. The inhibition result in [2] is “inactive”.
For the molecule `Cc1cncc2cccc(S(=O)(=O)N3CCCNC[C@@H]3C)c12`, the residual activity in assay [3] was 64%; in assay [4] it was 103%; in [6], 107%; in assay [7] it was 3%; in [8], 105%; in assay [9], 13%. The residual activity in [10] came to 57%; in assay [11], 56%; in assay [12] it was 49%; in assay [14], 76%; in [15], 70%. In addition, the inhibition in assay [5] is 101%; in assay [13], 82%. Moreover, the inhibition entry in assay [1] was “Active”. In addition, the inhibition result in [2] was “inactive”.
Turning to `CCN(CC)CCNC(=O)c1c(C)[nH]c(/C=C2\C(=O)Nc3ccc(F)cc32)c1C`, the residual activity is 73% in [3], 67% in assay [7], 78% in assay [10] and 41% in [14]. Also, the inhibition entry in [2] was “inactive”.
